Reference: PMC9095748 (The Journal of Biological Chemistry, 2022)
Converted amounts (≈) assume the structure as drawn. “And” between values parts separate entries of the source, which are not always exact repeats. Equal values may be shown once.

Columns and labels:
hGLP1R [1] = target: T1, hGLP1R (Homo sapiens, UniProt P43220); experiment: cAMP Glo assay in hGLP1R-transfected 293A cells; format: cell-based
In short: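 293A cells transiently lipofected with hGLP1R at 70% confluency. Seeded 4 h later at 5×10^4 cells/well and left overnight. Treated 4 h with DMSO or test compound at 0.5, 10, 20, 100, 200, 300, 500, 1000 and 2000 nM. Cells lysed and cAMP read by cAMP-Glo luminescence. EC50 from curve fitting; n = 3/group.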

[2] = Pharmacokinetics after single oral dose in BALB/c mice; format: in vivo
In short: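 Male BALB/c mice (5-6 weeks, 25 ± 2 g) given a single oral dose of 25 mg/kg and killed at 5 min to 24 h. Plasma extracted with acetonitrile:methanol (1:1) and run on reverse-phase C18 HPLC at 28 °C. Mobile phase 0.1% TFA water/acetonitrile (40:60) at 1 ml/min, fluorescence detection (ex 350 nm, em 497 nm). Quantified from peak-area standard curve; PK parameters by standard methods.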

[3] = Safety observation in BALB/c mice over 30 days of treatment; format: in vivo; conditions: 25 mg/kg
[4] = Tissue distribution after oral administration in mice; format: in vivo, BALB/c mice; conditions: 2 h after oral administration
In short: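 Male BALB/c mice dosed orally at 25 mg/kg. Organs (pancreas, heart, brain, lung, spleen, kidney, liver) collected 2 h after dosing and homogenized. Extracted with acetonitrile:methanol (1:1) and run on reverse-phase C18 HPLC with 0.1% TFA water/acetonitrile (40:60) and fluorescence detection (ex 350 nm, em 497 nm). Quantified against a standard curve.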

INS-1 cells = experiment: Insulin secretion assay in INS-1 cells; format: cell-based, rat; conditions: high glucose 16.7 mM, 1.5 h
In short: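 INS-1 cells seeded, then held 16 h in 5 mM glucose medium and 1.5 h in 2.5 mM glucose. Treated 1.5 h with test compound or DMSO vehicle at 16.7 mM glucose. Supernatant insulin measured by rat insulin ELISA and normalized to total protein. n = 3/group.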

TXNIP promoter = experiment: TXNIP promoter-luciferase activity assay in INS-1 cells; format: cell-based, rat; conditions: PK2 50 μM, 45 min, INS-1 cells transfected with TXNIP promoter-luciferase construct
hGLP1R [5] = target: T1, hGLP1R; experiment: GLP1R internalization in hGLP1R-GFP transfected HepG2 cells; format: cell-based; conditions: for GLP1R internalization: 50 μM, 1 h, hGLP1R-GFP transfected HepG2 cells
In short: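 HepG2 cells lipofected with hGLP1R-spark-GFP, then treated 1 h with test compound (50 µM), Ex-4 (20 nM, positive control) or DMSO. For antagonism, Ex-9 (300 nM) added 15 min before. Washed in PBS and formalin-fixed. Surface labelled with sulfo-NHS-biotin (1 mg/ml, 30 min, 4 °C), washed in 100 mM glycine, PFA-fixed, blocked in 1% BSA and stained with Texas-Red-avidin (5 µg/ml, 30 min). Internalization read by confocal microscopy.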

[6] = tested on: CREB phosphorylation at Ser133; experiment: CREB phosphorylation, Western blot in HepG2 cells; format: cell-based, human; conditions: PK2 50 μM, 1 hr, serum-starved HepG2 cells, vs DMSO
Solubility in DMSO = format: physicochemical
PKA = PKA activity ELISA in hGLP1R transfected 293A cells; format: cell-based, human; conditions: PK2 50 μM, 45 min, vs DMSO
In short: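 293A cells lipofected with hGLP1R-spark-GFP. After 48 h, seeded at 1.0×10^4 cells/well. Next day treated with test compound (50 μM) or DMSO for 45 min in serum-free medium. PKA activity read by an ELISA on immobilized PKA substrate, per the kit protocol.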

TXNIP = TXNIP protein expression, Western blot in INS-1 cells; format: cell-based, rat; conditions: PK2 30 min
In short: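 INS-1 cells treated with test compound or DMSO vehicle for 30 min. Lysed in RIPA buffer with protease and phosphatase inhibitors, protein measured by BCA, and reduced at 95 °C for 5 min. Run on 4-10% SDS-PAGE and blotted to PVDF. Blocked in 5% BSA or milk, then probed with anti-TXNIP and HRP-conjugated secondary in TBST with 5% BSA.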

[7] = tested on: STZ-induced diabetic mouse model; experiment: STZ-induced diabetic mouse model; format: in vivo, BALB/c mice
In short: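 Male BALB/c mice, 6-7 weeks old, acclimated 1 week, on chow. STZ 65 mg/kg in citrate buffer pH 4.0 given IP for 5 days after overnight fast. Test compound 25 mg/kg oral in CMC for 18 days, starting 3 days before or 1 day after STZ. Controls received 0.25% CMC with or without STZ. Tail-vein glucose taken on alternate days, body weight on random days. Pancreas sections stained for insulin/Ki67 and insulin/TUNEL; n ≥ 5/group.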

[8] = BALB/c mice, oral, single dose 25 mg/kg, plasma
[9] = male, BALB/c, mouse, plasma, po, 25 mg/kg

T1 sequence (P43220 24-463): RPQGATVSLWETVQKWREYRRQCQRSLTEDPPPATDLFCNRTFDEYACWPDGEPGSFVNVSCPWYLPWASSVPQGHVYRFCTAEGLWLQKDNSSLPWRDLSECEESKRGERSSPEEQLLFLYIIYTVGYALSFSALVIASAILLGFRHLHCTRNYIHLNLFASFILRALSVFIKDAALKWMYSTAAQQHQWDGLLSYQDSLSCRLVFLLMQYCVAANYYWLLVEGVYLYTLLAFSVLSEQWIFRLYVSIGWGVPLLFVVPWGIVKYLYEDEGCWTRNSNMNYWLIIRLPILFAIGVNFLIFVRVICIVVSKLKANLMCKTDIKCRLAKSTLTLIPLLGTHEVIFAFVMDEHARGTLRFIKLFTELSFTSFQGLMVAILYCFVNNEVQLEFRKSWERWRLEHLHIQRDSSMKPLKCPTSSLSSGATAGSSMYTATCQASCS

In the case of `O=[N+]([O-])c1ccc(Cn2cc(Cn3c4ccccc4c4nc5ccccc5nc43)nn2)cc1` [PK2, 6-((1-(4-nitrobenzyl)-1H-1,2,3-triazol-4-yl)methyl)-6H-indolo[2,3-b]quinoxaline], the EC50 (hGLP1R [1]) is reported as 43.7 nM, the “Plasma clearance (CL)” value ([2]; BALB/c mice, oral, single dose 25 mg/kg) is reported as 7.79 L/h and the “AUMC (0-t)” value [2, 8] is reported as 13,601.58 ng h/ml. The Area of last [2, 8] was 320.1451 ng·h/mL, the “Cl (Clearance)” value [2, 8] was 7.7875 L/h and the “K (Eliminatory rate constant)” value [2, 8] was 0.2003 h⁻¹. For the same molecule, the “VD (Apparent volume of distribution)” value ([2]; BALB/c mice, oral, single dose 25 mg/kg, plasma, 25 mg/kg) was 38.88 L and 38.882 L, the AUC(0-t) [2, 9] was 3210 ng·h/mL and the Cmax [2, 9] was 787 ng/mL. For the same molecule, the Tmax [2, 9] was 1 h, the half-life ([2]; male, BALB/c, mouse, plasma, po, 25 mg/kg, t1/2 (Elimination half life), BALB/c mice, single dose 25 mg/kg) was 4.8 h and the “Abnormal behavior or acute toxicity” value [3] was “no abnormal behavior or acute toxicity was observed”. For the same molecule, the “Tissue distribution: brain” value [4] was “A small amount of PK2 was detectable”, the “Tissue distribution: heart, lungs, and spleen” value [4] was “no traces” and the “Tissue distribution: liver, kidney, and pancreas” value [4] was “distributed highly”. The “Increase in insulin secretion” value (INS-1 cells) was 1.45 fold, the TXNIP promoter activity (TXNIP promoter) was “attenuates TXNIP promoter activity” and the GLP1R internalization (hGLP1R [5]) was “rapidly internalized GLP1R receptors”. The “Increase in CREB phosphorylation at Ser133” value [6] was 1.7 fold, the solubility (Solubility in DMSO) was 10000 µg/mL (≈ 23 mM) and the “Increment in PKA activity” value (PKA) was 1.6 fold. For the same molecule, the TXNIP protein expression (TXNIP) was “downregulates TXNIP”, the “Recovery of serum insulin levels” value ([7]; PK2-treated groups, 25 mg/kg oral, end of study, vs STZ group) was “up to 6 fold” and the “Enhancement of β-cell proliferation (Ki67)” value ([7]; PK2 groups, Ki67 in insulin-positive islet cells) was 1.7 fold. For the same molecule, the Pancreas weight ([7]; PK2 groups, at termination of the study) was “protection in pancreas weight”, the Body weight ([7]; STZ mice, PK2 25 mg/kg oral, compared to STZ only) was “increased body weight” and the “Reduction of number of TUNEL-positive cells in pancreatic islets” value ([7]; both PK2 groups compared to STZ group) was 3 fold. The “Preservation of β-cell mass” value ([7]; pre-PK2 and post-PK2 groups compared to STZ, insulin immunohistochemistry) was 4 fold, the “Islets area (H&E)” value ([7]; pre-PK2 and post-PK2 groups vs STZ group) was “significantly bigger islets area” and the “Reduction of plasma glucose levels” value ([7]; pre-PK2 and post-PK2 groups, 25 mg/kg oral, compared to STZ only) was 1.4 fold.
For “6-((1-(4-methoxybenzyl)-1H-1,2,3-triazol-4-yl)methyl)-6H-indolo[2,3-b]quinoxaline [PK4]”, the GLP1R internalization (hGLP1R [5]) was “rapidly internalized GLP1R receptors”.
In the case of `Cc1ccc(Cn2cc(Cn3c4ccccc4c4nc5ccccc5nc43)nn2)cc1` [PK3, 6-((1-(4-methylbenzyl)-1H-1,2,3-triazol-4-yl)methyl)-6H-indolo[2,3-b]quinoxaline], the GLP1R internalization (hGLP1R [5]) is reported as “rapidly internalized GLP1R receptors”.
With “Exendin (9–39) [Ex-9, reference compound]” the “Effect of antagonist on PK2-mediated GLP1R internalization” value (hGLP1R [5]; Ex-9 300 nM for 15 min, then PK2 50 μM for 1 h, HepG2 cells) was “blocking PK2-mediated GLP1R internalization”.
